Measured values: ChEMBL document CHEMBL5104174, “Development of tumor-targeting aza-vesamicol derivatives with high affinity for sigma receptors for cancer theranostics” (RSC Med Chem, 2022)
pKi: −log10 of the molar value.

How the values were obtained:
[1] = Drug uptake in tumor of Balb/c mouse xenografted with human DU-145 cells assessed as radioactivity at 37 kBq, iv and measured upto 24 hrs post-injection by gamma counter analysis; format: ADME, organism-based, Neoplasm; conditions: in vivo
Outline: (§1)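 About 5 × 10⁶ DU-145 cells injected sc into the right dorsum of 4-week-old male BALB/c nude mice. Sacrificed at 1 and 24 h. Gamma counting, expressed as % injected dose, mean ± SD.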

[2] = Biodistribution in liver of Balb/c mouse xenografted with human DU-145 cells assessed as radioactivity at 37 kBq, iv and measured upto 24 hrs post-injection by gamma counter analysis; format: ADME, organism-based; conditions: in vivo; outline: as §1
[3] = Biodistribution in kidney of Balb/c mouse xenografted with human DU-145 cells assessed as radioactivity at 37 kBq, iv and measured upto 24 hrs post-injection by gamma counter analysis; format: ADME, organism-based; conditions: in vivo; outline: as §1
[4] = Biodistribution in lung of Balb/c mouse xenografted with human DU-145 cells assessed as radioactivity at 37 kBq, iv and measured upto 24 hrs post-injection by gamma counter analysis; format: ADME, organism-based; conditions: in vivo; outline: as §1
[5] = target: Sigma non-opioid intracellular receptor 1 (Rattus norvegicus, UniProt Q9R0C9); test: Displacement of (+)-[3H]pentazocine from sigma-1 receptor in Sprague-Dawley rat cerebral membrane incubated for 90 mins by liquid scintillation counter analysis; format: cell membranes, Cerebrum
Chain of Sigma non-opioid intracellular receptor 1 (Q9R0C9 whole entry): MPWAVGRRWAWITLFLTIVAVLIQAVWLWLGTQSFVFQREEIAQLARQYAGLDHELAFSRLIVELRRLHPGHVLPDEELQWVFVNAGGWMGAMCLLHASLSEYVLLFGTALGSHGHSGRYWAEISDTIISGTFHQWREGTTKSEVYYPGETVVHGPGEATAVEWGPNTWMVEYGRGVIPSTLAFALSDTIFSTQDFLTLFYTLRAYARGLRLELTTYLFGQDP

[6] = target: T1, Sigma intracellular receptor 2 (Rattus norvegicus, UniProt Q5U3Y7); test: Displacement of [3H]DTG from sigma-2 receptor in Sprague-Dawley rat liver membrane incubated for 90 mins in presence of by liquid scintillation counter analysis (+)-pentazocine by liquid scintillation counter analysis; format: cell membranes
T1 sequence (Q5U3Y7 whole entry): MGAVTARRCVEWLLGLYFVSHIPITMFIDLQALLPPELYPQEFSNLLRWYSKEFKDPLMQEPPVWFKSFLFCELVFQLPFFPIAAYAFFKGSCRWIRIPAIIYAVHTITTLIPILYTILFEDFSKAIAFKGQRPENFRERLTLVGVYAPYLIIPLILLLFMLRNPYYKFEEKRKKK

[7] = Drug uptake in human DU-145 cells assessed as radioactivity at 3.7 kBq incubated for 15 to 120 mins; format: ADME, cell-based; conditions: time 15-120 min
Outline: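 DU-145 cells grown in RPMI 1640 with 10% FBS, seeded and pre-incubated 24 h. Washed with ice-cold PBS, lysed in 1 M NaOH, counted and normalized to BCA protein. Mean ± SD.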

[8] = 1-Octanol/PBS partition coefficient, logP of the compound at pH 7.4 by shake flask method; format: physicochemical
Outline: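 Radioiodinated tracer partitioned between 1-octanol and 0.1 M phosphate buffer pH 7.4 by shake-flask. Ratio of radioactivity in octanol to that in buffer, expressed as log P. Mean ± SD of four samples.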

[9] = Stability of the compound in pH 7.4 phosphate buffer assessed as parent compound remaining at 22 to 82 kBq incubated for 24 hrs by RP-HPLC analysis; format: physicochemical; conditions: dose 22-82 kBq, read-out: Stability
[10] = Metabolic stability in mouse plasma assessed parent compound remaining at 74 to 93 kBq incubated for 1 hrs by RP-HPLC analysis; format: ADME, cell-free; conditions: dose 74-93 kBq, read-out: Stability
Outline: (§2)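 Ice-cold acetonitrile added, centrifuged 1700 g for 15 min at 4 °C, filtered 0.45 μm. Intact tracer measured by RP-HPLC; mean ± SD of three samples.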

[11] = Metabolic stability in mouse plasma assessed parent compound remaining at 74 to 93 kBq incubated for 24 hrs by RP-HPLC analysis; format: ADME, cell-free; conditions: dose 74-93 kBq, read-out: Stability; outline: as §2
[12] = Biodistribution in ddY mouse blood assessed as blood clearance by measuring radioactivity at 18 to 33 kBq, iv […] and measured upto 24 hrs post-injection by gamma counter analysis; format: ADME, organism-based; conditions: in vivo, dose 18-33 kBq
Outline: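 Male ddY mice, 6 weeks old, 28–30 g. Sacrificed at 10, 30 min, 1, 4, 8 and 24 h postinjection. Tissue radioactivity counted in a gamma counter.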

[13] = Biodistribution in ddY mouse neck assessed as radioactivity at 18 to 33 kBq, […] by gamma counter analysis; format: ADME, organism-based; conditions: in vivo, iv, dose 18-33 kBq
[14] = Drug uptake in tumor of Balb/c mouse xenografted with human DU-145 cells assessed as radioactivity at 37 kBq, iv and measured after 1 hrs post-injection by gamma counter analysis; format: ADME, organism-based, Neoplasm; conditions: in vivo; outline: as §1
[15] = Drug uptake in tumor of Balb/c mouse xenografted with human DU-145 cells at 50 MBq, iv and measured after 24 hrs post-injection by SPECT/CT analysis; format: ADME, organism-based, Neoplasm; conditions: in vivo
Outline: (§3)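 DU-145 sc xenografts in BALB/c nude mice. HPLC-purified 123I-tracer given iv, 50 MBq or 38 MBq per tracer. Small-animal SPECT/CT at 24 h postinjection, 0.8 mm voxels.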

[16] = Drug uptake in pancreas of Balb/c mouse xenografted with human DU-145 cells at 50 MBq, iv and measured after 24 hrs post-injection by SPECT/CT analysis; format: ADME, organism-based; conditions: in vivo; outline: as §3
[17] = Drug uptake in thyroid gland of Balb/c mouse xenografted with human DU-145 cells at 50 MBq, iv and measured after 24 hrs post-injection by SPECT/CT analysis; format: ADME, organism-based; conditions: in vivo; outline: as §3
[18] = Drug uptake in tumor of Balb/c mouse xenografted with human DU-145 cells at 38 MBq, iv and measured after 24 hrs post-injection by SPECT/CT analysis; format: ADME, organism-based, Neoplasm; conditions: in vivo; outline: as §3
[19] = Drug uptake in pancreas of Balb/c mouse xenografted with human DU-145 cells at 38 MBq, iv and measured after 24 hrs post-injection by SPECT/CT analysis; format: ADME, organism-based; conditions: in vivo; outline: as §3
[20] = Drug uptake in thyroid gland of Balb/c mouse xenografted with human DU-145 cells at 38 MBq, iv and measured after 24 hrs post-injection by SPECT/CT analysis; format: ADME, organism-based; conditions: in vivo; outline: as §3

O[C@H]1CCCC[C@@H]1N1CCN(CCCc2ccc([125I])cc2)CC1 (relative stereo)
Drug uptake [1]: Active | Drug uptake [2]: Active | Drug uptake [3]: Active | Drug uptake [4]: Active

O[C@H]1CCCC[C@@H]1N1CCN(CCc2ccc(Br)cc2)CC1 (relative stereo)
pKi [5]: 8.01 | pKi [6]: 7.35

O[C@H]1CCC[C@@H]1N1CCN(CCCc2ccc(Br)cc2)CC1 (relative stereo)
pKi [5]: 8.09 | pKi [6]: 7.90

O[C@H]1CCC[C@@H]1N1CCN(CCCc2cccc(Br)c2)CC1 (relative stereo)
pKi [5]: 8.32 | pKi [6]: 8.09

O[C@H]1CCC[C@@H]1N1CCN(CCCc2cccc([125I])c2)CC1 (relative stereo)
Drug uptake [7]: Active | logD [8]: 2.5 | remaining at 24 h [9]: 96.3% | remaining at 1 h [10]: 96.5% | remaining at 24 h [11]: 94.8% | Drug uptake [12]: Active | Drug uptake [13]: Active | Drug uptake [1]: Active | Drug uptake [14]: Active

O[C@H]1CCCC[C@@H]1N1CCC(c2ccc([125I])cc2)CC1
Drug uptake [1]: Active | Drug uptake [2]: Active | Drug uptake [3]: Active | Drug uptake [4]: Active

O[C@H]1CCC[C@@H]1N1CCN(CCc2cccc([125I])c2)CC1 (relative stereo)
Drug uptake [7]: Active | logD [8]: 2.08 | remaining at 24 h [9]: 96.9% | remaining at 1 h [10]: 95.6% | remaining at 24 h [11]: 81.3% | Drug uptake [12]: Active | Drug uptake [13]: Active | Drug uptake [1]: Active | Drug uptake [14]: Active

O[C@H]1CCC[C@@H]1N1CCN(CCc2ccc(Br)cc2)CC1 (relative stereo)
pKi [5]: 8.00 | pKi [6]: 6.83

O[C@H]1CCC[C@@H]1N1CCN(CCc2cccc(Br)c2)CC1 (relative stereo)
pKi [5]: 7.91 | pKi [6]: 6.86

O[C@H]1CCC[C@@H]1N1CCN(CCCc2cccc(I)c2)CC1 (relative stereo)
pKi [5]: 7.84 | pKi [6]: 7.77

O[C@H]1CCCC[C@@H]1N1CCN(CCCc2cccc(Br)c2)CC1 (relative stereo)
pKi [5]: 8.11 | pKi [6]: 7.65

O[C@H]1CCC[C@@H]1N1CCN(CCc2cccc([123I])c2)CC1 (relative stereo)
Drug uptake [15]: Active | Drug uptake [16]: Active | Drug uptake [17]: Active

O[C@H]1CCC[C@@H]1N1CCN(CCCc2cccc([123I])c2)CC1 (relative stereo)
Drug uptake [18]: Active | Drug uptake [19]: Active | Drug uptake [20]: Active

O[C@H]1CCCC[C@@H]1N1CCN(CCCc2ccccc2Br)CC1 (relative stereo)
pKi [5]: 7.71 | pKi [6]: 7.49

O[C@H]1CCCC[C@@H]1N1CCN(CCc2cccc(Br)c2)CC1 (relative stereo)
pKi [5]: 7.76 | pKi [6]: 7.60

O[C@H]1CCC[C@@H]1N1CCN(CCc2ccccc2Br)CC1 (relative stereo)
pKi [5]: 7.67 | pKi [6]: 6.43

O[C@H]1CCC[C@@H]1N1CCN(CCc2cccc(I)c2)CC1 (relative stereo)
pKi [5]: 8.10 | pKi [6]: 7.13

O[C@H]1CCCC[C@@H]1N1CCN(CCCc2ccc(Br)cc2)CC1 (relative stereo)
pKi [5]: 8.36 | pKi [6]: 7.59

O[C@H]1CCC[C@@H]1N1CCN(CCCc2ccccc2Br)CC1 (relative stereo)
pKi [5]: 7.43 | pKi [6]: 6.94

O[C@H]1CCCC[C@@H]1N1CCN(CCc2ccccc2Br)CC1 (relative stereo)
pKi [5]: 7.99 | pKi [6]: 7.38
